Laboratory results as given in ChEMBL document CHEMBL4477242, “Synthesis, structure and antimicrobial evaluation of a new gossypol triazole conjugates functionalized with aliphatic chains and benzyloxy groups” (2016).
Converted amounts (≈) assume the structure as drawn.

Columns and labels:
[1] = Antifungal activity against Fusarium oxysporum f. sp. betae after 18 hrs by serial microdilution assay; type: functional
In short: (§1)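 Fungal strains tested by MIC determination, with miconazole run as the reference antifungal. The two Fusarium oxysporum formae speciales are isolates from plants (cabbage and tomatoes).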

Aspergillus brasiliensis = assay: Antifungal activity against Aspergillus brasiliensis ATCC 16404 after 18 hrs by serial microdilution assay; type: functional; details: ATCC 16404, 18 h; in short: as §1
[2] = tested on: Fusarium oxysporum f. sp. lycopersici; assay: Antifungal activity against Fusarium oxysporum f. sp. lycopersici after 18 hrs by serial microdilution assay; type: functional; in short: as §1
[3] = tested on: Staphylococcus epidermidis; assay: Antibacterial activity against Staphylococcus epidermidis ATCC 12228 after 18 hrs by serial microdilution assay; type: functional; details: ATCC 12228, 18 h
Staphylococcus aureus [4] = assay: Antibacterial activity against methicillin-resistant Staphylococcus aureus 1 after 18 hrs by serial microdilution assay; type: functional; details: Staphylococcus aureus, 1, 18 h
Staphylococcus aureus [5] = assay: Antibacterial activity against Staphylococcus aureus ATCC 25923 after 18 hrs by serial microdilution assay; type: functional; details: ATCC 25923, 18 h
Staphylococcus aureus [6] = assay: Antibacterial activity against Staphylococcus aureus ATCC 6538 after 18 hrs by serial microdilution assay; type: functional; details: ATCC 6538, 18 h
Micrococcus luteus = assay: Antibacterial activity against Micrococcus luteus ATCC 10240 after 18 hrs by serial microdilution assay; type: functional; details: ATCC 10240, 18 h
Fusarium acuminatum = assay: Antifungal activity against Fusarium acuminatum ATCC 46651 after 18 hrs by serial microdilution assay; type: functional; details: ATCC 46651, 18 h; in short: as §1
Staphylococcus aureus [7] = assay: Antibacterial activity against methicillin-resistant Staphylococcus aureus 2 after 18 hrs by serial microdilution assay; type: functional; details: Staphylococcus aureus, 2, 18 h
Rhizopus stolonifer [8] = assay: Antifungal activity against Rhizopus stolonifer ATCC 56227b after 18 hrs by serial microdilution assay; type: functional; in short: as §1
Bacillus subtilis = assay: Antibacterial activity against Bacillus subtilis […] after 18 hrs by serial microdilution assay; type: functional
Streptococcus pneumoniae = assay: Antibacterial activity against Streptococcus pneumoniae ATCC 49619 after 18 hrs by serial microdilution assay; type: functional; details: ATCC 49619, 18 h
[9] = tested on: Trichophyton mentagrophytes; assay: Antifungal activity against Trichophyton mentagrophytes ATCC 9533 after 18 hrs by serial microdilution assay; type: functional; details: ATCC 9533, 18 h; in short: as §1
[10] = tested on: Staphylococcus epidermidis; assay: Antibacterial activity against Staphylococcus epidermidis ATCC 49134 after 18 hrs by serial microdilution assay; type: functional; details: ATCC 49134, 18 h
Aspergillus fumigatus = assay: Antifungal activity against Aspergillus fumigatus ATCC 204305 after 18 hrs by serial microdilution assay; type: functional; details: ATCC 204305, 18 h; in short: as §1
Rhizopus stolonifer [11] = assay: Reduction in ergosterol content in Rhizopus stolonifer ATCC 56227 at 256 microg/ml by HPLC analysis; type: functional, organism-based; details: TDE = time-dependent effect
In short: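 Treated fungal material was derivatised and its ergosterol measured by HPLC from the area of the ergosterol peak at Rt 8.26 min. Content is expressed as mg per 1 g dry fungal mass and followed over incubation time up to 96 h.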

Rhizopus stolonifer [12] = assay: Reduction in ergosterol content in Rhizopus stolonifer ATCC 56227 assessed per gram of dry fungi mass at 256 microg/ml incubated for 24 hrs measured after 24 to 96 hrs by HPLC analysis; type: functional
In short: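 Ergosterol was quantified by HPLC in derivatized fungal material from treated cultures, using the peak area at a retention time of 8.26 min. Results are expressed as mg ergosterol per 1 g of dry fungal mass. Content was followed over incubation time, up to 96 h.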

SMILES | MIC [1] [mg/L] | MIC (Aspergillus brasiliensis) [mg/L] | MIC [2] [mg/L] | MIC [3] [mg/L] | MIC (Staphylococcus aureus [4]) [mg/L] | MIC (Staphylococcus aureus [5]) [mg/L] | MIC (Staphylococcus aureus [6]) [mg/L] | MIC (Micrococcus luteus) [mg/L] | MIC (Fusarium acuminatum) [mg/L] | MIC (Staphylococcus aureus [7]) [mg/L] | MIC (Rhizopus stolonifer [8]) [mg/L] | MIC (Bacillus subtilis) [mg/L] | MIC (Streptococcus pneumoniae) [mg/L] | MIC [9] [mg/L] | MIC [10] [mg/L] | MIC (Aspergillus fumigatus) [mg/L] | Activity (Rhizopus stolonifer [11]) | Activity (Rhizopus stolonifer [12]) [mg]
CCCCc1cn(CCCN/C=C2\C(=O)C(O)=C(C(C)C)c3cc(C)c(-c4c(C)cc5c(c4O)/C(=C/NCCCn4cc(CCCC)nn4)C(=O)C(O)=C5C(C)C)c(O)c32)nn1 | 64 (≈ 75.6 µM) | 256 (≈ 302 µM) | 64 (≈ 75.6 µM) | > 256 | > 256 | > 256 | > 256 | > 256 | 256 (≈ 302 µM) | > 256 | 128 (≈ 151 µM) | > 256 | > 256 | 256 (≈ 302 µM) | > 256 | 256 (≈ 302 µM) |  | 
CCCCc1cn(CCN/C=C2\C(=O)C(O)=C(C(C)C)c3cc(C)c(-c4c(C)cc5c(c4O)/C(=C/NCCn4cc(CCCC)nn4)C(=O)C(O)=C5C(C)C)c(O)c32)nn1 | 64 (≈ 78.1 µM) | 256 (≈ 313 µM) | 64 (≈ 78.1 µM) | > 256 | > 256 | > 256 | > 256 | > 256 | 256 (≈ 313 µM) | > 256 | 128 (≈ 156 µM) | > 256 | > 256 | 256 (≈ 313 µM) | > 256 | 256 (≈ 313 µM) |  | 
CCCCCc1cn(CCCN/C=C2\C(=O)C(O)=C(C(C)C)c3cc(C)c(-c4c(C)cc5c(c4O)/C(=C/NCCCn4cc(CCCCC)nn4)C(=O)C(O)=C5C(C)C)c(O)c32)nn1 | 64 (≈ 73.1 µM) | 256 (≈ 293 µM) | 64 (≈ 73.1 µM) | > 256 | > 256 | > 256 | > 256 | > 256 | 256 (≈ 293 µM) | > 256 | 128 (≈ 146 µM) | > 256 | > 256 | 256 (≈ 293 µM) | > 256 | 256 (≈ 293 µM) |  | 
CCCc1cn(CCN/C=C2\C(=O)C(O)=C(C(C)C)c3cc(C)c(-c4c(C)cc5c(c4O)/C(=C/NCCn4cc(CCC)nn4)C(=O)C(O)=C5C(C)C)c(O)c32)nn1 | 64 (≈ 80.9 µM) | 256 (≈ 324 µM) | 64 (≈ 80.9 µM) | 256 (≈ 324 µM) | > 256 | 256 (≈ 324 µM) | 256 (≈ 324 µM) | > 256 | 256 (≈ 324 µM) | > 256 | 128 (≈ 162 µM) | > 256 | 256 (≈ 324 µM) | 256 (≈ 324 µM) | 256 (≈ 324 µM) | 256 (≈ 324 µM) |  | 
CCCCCc1cn(CCN/C=C2\C(=O)C(O)=C(C(C)C)c3cc(C)c(-c4c(C)cc5c(c4O)/C(=C/NCCn4cc(CCCCC)nn4)C(=O)C(O)=C5C(C)C)c(O)c32)nn1 | 64 (≈ 75.6 µM) | 256 (≈ 302 µM) | 64 (≈ 75.6 µM) | > 256 | > 256 | > 256 | > 256 | > 256 | 256 (≈ 302 µM) | > 256 | 128 (≈ 151 µM) | > 256 | > 256 | 256 (≈ 302 µM) | > 256 | 256 (≈ 302 µM) |  | 
Cc1cc2c(C(C)C)c(O)c(O)c(C=O)c2c(O)c1-c1c(C)cc2c(C(C)C)c(O)c(O)c(C=O)c2c1O [GOSSYPOL] | 32 (≈ 61.7 µM) | 256 (≈ 494 µM) | 32 (≈ 61.7 µM) | 16 (≈ 30.9 µM) | 16 (≈ 30.9 µM) | 16 (≈ 30.9 µM) | 16 (≈ 30.9 µM) | 32 (≈ 61.7 µM) | 128 (≈ 247 µM) | 16 (≈ 30.9 µM) | 128 (≈ 247 µM) | 16 (≈ 30.9 µM) | 16 (≈ 30.9 µM) | 128 (≈ 247 µM) | 16 (≈ 30.9 µM) | 256 (≈ 494 µM) | Tde | 
Cc1cc2c(c(O)c1-c1c(C)cc3c(c1O)/C(=C/NCCn1cc(COCc4ccccc4)nn1)C(=O)C(O)=C3C(C)C)/C(=C/NCCn1cc(COCc3ccccc3)nn1)C(=O)C(O)=C2C(C)C | 16 (≈ 16.9 µM) | 128 (≈ 135 µM) | 16 (≈ 16.9 µM) | > 256 | > 256 | > 256 | > 256 | > 256 | 128 (≈ 135 µM) | > 256 | 64 (≈ 67.6 µM) | > 256 | > 256 | 256 (≈ 270 µM) | > 256 | 256 (≈ 270 µM) | Tde | 1
CCCc1cn(CCCN/C=C2\C(=O)C(O)=C(C(C)C)c3cc(C)c(-c4c(C)cc5c(c4O)/C(=C/NCCCn4cc(CCC)nn4)C(=O)C(O)=C5C(C)C)c(O)c32)nn1 | 64 (≈ 78.1 µM) |  | 64 (≈ 78.1 µM) |  |  |  |  |  |  |  |  |  |  |  |  |  |  | 
Cc1cc2c(c(O)c1-c1c(C)cc3c(c1O)/C(=C/NCCCn1cc(COCc4ccccc4)nn1)C(=O)C(O)=C3C(C)C)/C(=C/NCCCn1cc(COCc3ccccc3)nn1)C(=O)C(O)=C2C(C)C | 16 (≈ 16.4 µM) |  | 16 (≈ 16.4 µM) |  |  |  |  |  |  |  |  |  |  |  |  |  |  | 
Clc1ccc(COC(Cn2ccnc2)c2ccc(Cl)cc2Cl)c(Cl)c1 (stereo unspecified) [MICONAZOLE] | 16 (≈ 38.4 µM) |  | 16 (≈ 38.4 µM) |  |  |  |  |  |  |  |  |  |  |  |  |  |  | 
